# Source: paper PMC6177216 (Journal of controlled release : official journal of the …, 2018)
# Where two headings read alike, the source gives them in different places.
# Legend:
# [1] = test system: 4T1.2 mouse breast cancer cells; assay: MTT cytotoxicity assay in 4T1.2 cells; format: cell-based
# ceramides in MCF-7 cells = assay: Ceramide levels by LC/MS in MCF-7 cells; format: cell-based, human; settings: PPMP 1.7 μM and/or DOX 100 nM, 48 h
# Summary of the method: (§1)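 Cells seeded at 2×10⁴ (4T1.2) or 6×10⁴ (MCF-7) per well in DMEM with 10% FBS and 1% penicillin-streptomycin for 24 h. Medium was then replaced with 2% FBS medium containing test compound, free or micellar. After 48 h, cells were washed with ice-cold D-PBS and lysed in 0.2% SDS, with an aliquot kept for protein assay. Lipids were resuspended in ACN/IPA/H₂O (1:1:1) and analysed by HPLC-ESI-MS/MS. Peak areas were quantified against C6-ceramide internal standard and normalised to protein.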
# [2] = test system: PC-3 human prostate cancer cells; assay: MTT cytotoxicity assay in PC-3 cells; format: cell-based
# Summary of the method: (§2)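 Cells seeded at 5×10³ (MCF-7) or 3×10³ (PC-3) per well and grown 24 h in DMEM with 10% FBS and 1% streptomycin/penicillin. They were then exposed for 48 h to various concentrations of test compound alone or combined with another anticancer agent. Viability was read by MTT. IC50 came from fitting an inhibitory normalised dose-response model with variable slope.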
# [3] = test system: MCF-7 human breast cancer cells; assay: MTT cytotoxicity assay in MCF-7 cells; format: cell-based; settings: for inhibition of cell proliferation (in words): MTT
# Summary of the method: as §2
# GCS mRNA [4] = assay: GCS mRNA expression by real-time PCR in MCF-7 cells; format: cell-based, human; settings: 48 h; for effect on GCS mRNA expression: various concentrations
# ceramides in 4T1.2 cells = assay: Ceramide levels by LC/MS in 4T1.2 cells; format: cell-based, mouse; settings: PPMP 1.7 μM and/or DOX 100 nM, 48 h
# Summary of the method: as §1
# GCS mRNA [5] = assay: GCS mRNA expression by real-time PCR in 4T1.2 cells; format: cell-based, mouse; settings: 48 h; for effect on GCS mRNA expression: various concentrations
# [6] = Plasma pharmacokinetics of DOX; format: in vivo, tumor-free female CD1 mice; settings: DOX in plasma; i.v. 5 mg/kg DOX; CD1 mice
# [7] = In vitro DOX release by dialysis in DPBS; format: physicochemical; settings: DOX 0.5 mg/mL
# Summary of the method: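 Dialysis release was run alongside free drug and drug loaded in a pharmacologically inert copolymer micelle as comparators. Cumulative release was followed from 0 to 72 h in triplicate.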
smiles,measurement,setting,value
"CCCCCCCCCCCCCCCC(=O)NC(CN1CCOCC1)C(O)c1ccccc1 (centres unmarked) [PPMP, 1-phenyl-2-palmitoylamino-3-morpholino-1-propanol]",cytotoxicity / inhibition of proliferation (in words),"[1]; 4T1.2, 48 h, MTT",inhibited the proliferation
same,IC50,"[1]; Mus musculus, 4T1.2, 48 h, read-out: D501, IC50 of PPMP in single treatment",2200 ± 100 nM
same,effect on amount of C16 ceramide,ceramides in MCF-7 cells,modest increase
same,IC50,"[2]; Homo sapiens, PC-3, 48 h, read-out: D501, IC50 of PPMP in single treatment",3400 ± 100 nM
same,IC50,"[3]; Homo sapiens, MCF7, 48 h, read-out: D501, IC50 of PPMP in single treatment",5.7 ± 0.4 µM
same,inhibition of cell proliferation (in words),"[3]; MCF-7, 48 h",concentration-dependent inhibition
same,effect on DOX-induced upregulation of GCS mRNA expression,"GCS mRNA [4]; PPMP 1.7 μM, DOX 100 nM",effective in inhibiting
same,effect on basal level of GCS mRNA,GCS mRNA [4]; PPMP concentration 1.7 μM,significant decreases
same,effect on amount of C16 ceramide,ceramides in 4T1.2 cells,modest increase
same,effect on DOX-induced upregulation of GCS mRNA expression,"GCS mRNA [5]; PPMP 1.7 μM, DOX 100 nM",effective in inhibiting
same,effect on basal level of GCS mRNA,GCS mRNA [5]; PPMP concentration 1.7 μM,significant decreases
CCCCCCCCCCCCC/C=C/[C@@H](O)[C@H](CO)NC(=O)CCCCC [C6-ceramide],IC50,"[1]; read-out: D502, IC50 of drug 2 in single treatment, 4T1.2, 48 h",2800 ± 200 nM
same,IC50,"[2]; read-out: D502, IC50 of drug 2 in single treatment, PC-3, 48 h",1600 ± 100 nM
same,IC50,"[3]; read-out: D502, IC50 of drug 2 in single treatment, MCF-7, 48 h",6.2 ± 0.2 µM
same,increase of GCS mRNA expression level,GCS mRNA [4]; C6-ceramide 2 μM,6.5 fold
same,effect on GCS mRNA expression,GCS mRNA [4],significant increases
same,effect on GCS mRNA expression,GCS mRNA [5],similarly observed
"CC(=O)O[C@H]1C(=O)[C@@]2(C)[C@H]([C@H](OC(=O)c3ccccc3)[C@]3(O)C[C@H](OC(=O)[C@H](O)[C@@H](NC(=O)c4ccccc4)c4ccccc4)C(C)=C1C3(C)C)[C@]1(OC(C)=O)CO[C@@H]1C[C@@H]2O [PTX, paclitaxel]",IC50,"[1]; Mus musculus, 4T1.2, 48 h, read-out: D502, IC50 of drug 2 in single treatment",0.108 ± 0.0181 µg/mL
same,IC50,"[2]; Homo sapiens, PC-3, 48 h, read-out: D502, IC50 of drug 2 in single treatment",4.3 ± 0.2 ng/mL
same,IC50,"[3]; Homo sapiens, MCF7, 48 h, read-out: D502, IC50 of drug 2 in single treatment",7.14 ± 1.87 µg/mL
same,effect on GCS mRNA expression,GCS mRNA [4],significant induction
same,effect on GCS mRNA expression,GCS mRNA [5],not in 4T1.2 cells
"COc1cccc2c1C(=O)c1c(O)c3c(c(O)c1C2=O)C[C@@](O)(C(=O)CO)C[C@@H]3O[C@H]1C[C@H](N)[C@H](O)[C@H](C)O1 [DOX, Doxorubicin]",effect on amount of C16 ceramide,ceramides in MCF-7 cells,significantly induced
same,inhibition of cell proliferation (in words),"[3]; MCF-7, 48 h",concentration-dependent inhibition
same,AUC0−∞,[6],9.20 µg·h/mL
same,CL,[6],10.87 µL/h
same,Cmax,[6],4.41 µg/µL
same,T1/2,[6],3.35 h
same,Vd,[6],52.49 µL
same,increase of GCS mRNA expression level,GCS mRNA [4]; DOX 200 nM,4.2 fold
same,effect on GCS mRNA expression,GCS mRNA [4],significant increases
same,DOX released,[7]; in 2 h,Forty eight
same,DOX released,[7]; within 12 h,around 83%
same,effect on amount of C16 ceramide,ceramides in 4T1.2 cells,significantly induced
same,effect on GCS mRNA expression,GCS mRNA [5],similarly observed
